Activity calls are given as the source filed them. The calls are words filed in the database; no cut-off is given here.
Tests used:
Huh-7 [1] = test: Induction of apoptosis in human HuH7 cells assessed as nuclear condensation at 10 uM after 48 hrs by Hoechst 33258 staining-based immunofluorescence microscopy; type: functional, cell-based
Outline: (§1)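 Cells on coverslips were incubated overnight, then treated with 10 µM compound or DMSO for 48 h. They were washed in ice-cold PBS, fixed in cold methanol for 10 min, and stained with 1 µg/mL Hoechst 33258 for 5 min in the dark. Nuclei were examined by fluorescence microscopy with a 40x objective.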

Huh-7 [2] = test: Induction of apoptosis in human HuH7 cells assessed as horseshoe nuclear structure at 10 uM after 48 hrs by Hoechst 33258 staining-based immunofluorescence microscopy; type: functional, cell-based; outline: as §1
Huh-7 [3] = test: Cytotoxicity against human HuH7 cells assessed as cell impedance at IC25 to IC100 measured every 30 mins for 72 hrs by RT-CES assay; type: functional, cell-based; conditions: TDE = time-dependent effect
Outline: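 Huh7 cells were seeded at 1000–5000 cells/well on electrode plates. […] Impedance was read as cell index every 10 min for the first 24 h, then every 30 min, over 72 h. Data were normalized to DMSO; inhibition (%) = [1 − (CI treated/CI DMSO)] × 100. Each experiment was run at least three times.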

[4] = Cytotoxicity against human HuH7 cells assessed as growth inhibition after 72 hrs by sulforhodamine B assay; type: functional, cell-based, Huh-7
Outline: (§2)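 Cells were grown at 37°C, 5% CO2 in DMEM with 10% FBS. They were seeded at 1000–3000 cells/well, grown 24 h, then exposed to compound at 2.5–40 µM for 72 h. Cells were fixed in 10% TCA for 1 h at 4°C, stained with 0.4% SRB in 1% acetic acid for 10 min, and the dye solubilized in 10 mM Tris. Absorbance was read at 515 nm; runs were in triplicate; IC50 was calculated, with fits of R2 0.8–1 accepted.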

MCF7 = test: Cytotoxicity against human MCF7 cells assessed as growth inhibition after 72 hrs by sulforhodamine B assay; type: functional, cell-based; outline: as §2
[5] = Cytotoxicity against human HCT116 cells assessed as growth inhibition after 72 hrs by sulforhodamine B assay; type: functional, cell-based, HCT-116; outline: as §2
[6] = Cytotoxicity against human Mahlavu cells assessed as growth inhibition after 72 hrs by sulforhodamine B assay; type: functional, cell-based; outline: as §2
[7] = Cytotoxicity against human FOCUS cells assessed as growth inhibition after 72 hrs by sulforhodamine B assay; type: functional, cell-based; outline: as §2
[8] = Cytotoxicity against human SNU475 cells assessed as growth inhibition after 72 hrs by sulforhodamine B assay; type: functional, cell-based, SNU-475; outline: as §2
HepG2 = test: Cytotoxicity against human HepG2 cells assessed as growth inhibition after 72 hrs by sulforhodamine B assay; type: functional, cell-based; outline: as §2
[9] = Cytotoxicity against human Hep3B cells assessed as growth inhibition after 72 hrs by sulforhodamine B assay; type: functional, cell-based, Hep 3B2; outline: as §2
[10] = Homo sapiens, Huh-7, 72 h, read-out: IC50
[11] = Homo sapiens, MCF7, 72 h, read-out: IC50
[12] = Homo sapiens, HCT-116, 72 h, read-out: IC50
[13] = Homo sapiens, Mahlavu, 72 h, read-out: IC50
[14] = Homo sapiens, FOCUS, 72 h, read-out: IC50
[15] = Homo sapiens, SNU-475, 72 h, read-out: IC50
[16] = Homo sapiens, HepG2, 72 h, read-out: IC50
[17] = Homo sapiens, Hep3B, 72 h, read-out: IC50

With `CC(c1ccc(-c2ccccc2)c(F)c1)c1nnc2n1N=C(c1ccc(Cl)cc1Cl)CS2` (stereo unspecified) the Activity (Huh-7 [1]) was “Active”, the Activity (Huh-7 [2]) was “Active” and the Activity (Huh-7 [3]) was “tde”. The IC50 [4, 10] was 3.7 µM, the IC50 (MCF7; [11]) was 7.6 µM and the IC50 [5, 12] was 6.9 µM. It also gave an IC50 [6, 13] of 6.6 µM, an IC50 [7, 14] of 5.4 µM and an IC50 [8, 15] of 4.7 µM. The IC50 (HepG2; [16]) was 8.6 µM and the IC50 [9, 17] was 4.2 µM.
`CC(C)Cc1ccc(C(C)c2nnc3n2N=C(c2ccc(C(F)(F)F)cc2)CS3)cc1` (stereo unspecified) showed an IC50 [4, 10] of 8.4 µM, an IC50 (MCF7; [11]) of 4.2 µM and an IC50 [5, 12] of 6.5 µM.
In the case of `CC(C(=O)O)c1ccc(-c2ccccc2)c(F)c1` (stereo unspecified) [FLURBIPROFEN], the IC50 ([4]; huh-7) is reported as “Not Active”, the IC50 (MCF7; mcf7) is reported as “Not Active” and the IC50 ([5]; hct-116) is reported as “Not Active”. For the same molecule, the IC50 ([6]; mahlavu) was “Not Active”, the IC50 ([7]; focus) was “Not Active” and the IC50 ([8]; snu-475) was “Not Active”. For the same molecule, the IC50 (HepG2; hepg2) was “Not Active” and the IC50 ([9]; hep 3b2) was “Not Active”.
For `CC(C)Cc1ccc(C(C)c2nnc3n2N=C(c2ccccc2)CS3)cc1` (stereo unspecified), the IC50 [4, 10] was 6.1 µM, the IC50 (MCF7; [11]) was 9.7 µM and the IC50 [5, 12] was 7.6 µM.
In the case of `CC(C)Cc1ccc(C(C)c2nnc3n2N=C(c2ccc([N+](=O)[O-])cc2)CS3)cc1` (stereo unspecified), the IC50 ([4]; huh-7) is reported as “Not Active”, the IC50 (MCF7; mcf7) is reported as “Not Active” and the IC50 ([5]; hct-116) is reported as “Not Active”.
For `CC(C)Cc1ccc(C(C)c2nnc3n2N=C(c2ccc(Cl)cc2)CS3)cc1` (stereo unspecified), the IC50 [4, 10] was 5.7 µM, the IC50 (MCF7; [11]) was 8.8 µM and the IC50 [5, 12] was 6.7 µM.
`COc1ccc2cc(C(C)c3n[nH]c(=S)n3N)ccc2c1` (stereo unspecified) gave an IC50 [4, 10] of 40.8 µM, an IC50 (MCF7; [11]) of 22.3 µM and an IC50 [5, 12] of 20.2 µM. The IC50 ([6]; mahlavu) was “Not Active”, the IC50 ([7]; focus) was “Not Active” and the IC50 [8, 15] was 15.9 µM. It also gave an IC50 (HepG2; [16]) of 40 µM and an IC50 [9, 17] of 1.9 µM.
In the case of `COc1ccc2cc(C(C)c3nnc4n3N=C(c3ccc(Cl)cc3Cl)CS4)ccc2c1` (stereo unspecified), the IC50 [4, 10] is reported as 10.7 µM, the IC50 (MCF7; [11]) is reported as 14.6 µM and the IC50 [5, 12] is reported as 14 µM.
In the case of `CC(c1ccc(-c2ccccc2)c(F)c1)c1nnc2n1N=C(c1ccccc1)CS2` (stereo unspecified), the IC50 [4, 10] is reported as 6.7 µM, the IC50 (MCF7; [11]) is reported as 7.4 µM and the IC50 [5, 12] is reported as 9.7 µM.
In the case of `CC(C)Cc1ccc(C(C)c2nnc3n2N=C(c2ccc(Cl)cc2Cl)CS3)cc1` (stereo unspecified), the IC50 [4, 10] is reported as 7.5 µM, the IC50 (MCF7; [11]) is reported as 11.8 µM and the IC50 [5, 12] is reported as 11.1 µM.
Molecule `CC[C@@]1(O)C(=O)OCc2c1cc1n(c2=O)Cc2cc3ccccc3nc2-1` [CAMPTOTHECIN] has an IC50 [4, 10] of at most 0.1 µM, an IC50 (MCF7; [11]) of at most 0.1 µM and an IC50 [5, 12] of at most 0.1 µM. For the same molecule, the IC50 [6, 13] was under 1 µM, the IC50 [7, 14] was under 1 µM and the IC50 [8, 15] was under 1 µM. For the same molecule, the IC50 (HepG2; [16]) was under 1 µM and the IC50 [9, 17] was under 1 µM.
Work on `COc1ccc2cc(C(C)c3nnc4n3N=C(c3ccccc3)CS4)ccc2c1` (stereo unspecified) yielded an IC50 [4, 10] of 5.7 µM, an IC50 (MCF7; [11]) of 11.7 µM and an IC50 [5, 12] of 8.9 µM.
Molecule `CC(C)Cc1ccc(C(C)c2nnc3n2N=C(c2ccc(F)cc2)CS3)cc1` (stereo unspecified) has an IC50 [4, 10] of 7.8 µM, an IC50 (MCF7; [11]) of 8.9 µM and an IC50 [5, 12] of 12.4 µM.
With `COc1ccc2cc([C@H](C)C(=O)O)ccc2c1` [NAPROXEN] the IC50 ([4]; huh-7) was “Not Active”, the IC50 (MCF7; mcf7) was “Not Active” and the IC50 ([5]; hct-116) was “Not Active”. The IC50 ([6]; mahlavu) was “Not Active”, the IC50 ([7]; focus) was “Not Active” and the IC50 ([8]; snu-475) was “Not Active”. The IC50 (HepG2; hepg2) was “Not Active” and the IC50 ([9]; hep 3b2) was “Not Active”.
With `COc1ccc2cc(C(C)c3nnc4n3N=C(c3ccc(Cl)cc3)CS4)ccc2c1` (stereo unspecified) the IC50 [4, 10] was 5.6 µM, the IC50 (MCF7; [11]) was 10.1 µM and the IC50 [5, 12] was 8.8 µM.
For `CC(c1ccc(-c2ccccc2)c(F)c1)c1n[nH]c(=S)n1N` (stereo unspecified), the IC50 [4, 10] was 43.1 µM, the IC50 (MCF7; mcf7) was “Not Active” and the IC50 ([5]; hct-116) was “Not Active”. For the same molecule, the IC50 ([6]; mahlavu) was “Not Active”, the IC50 ([7]; focus) was “Not Active” and the IC50 ([8]; snu-475) was “Not Active”. The IC50 (HepG2; [16]) was 21.4 µM and the IC50 ([9]; hep 3b2) was “Not Active”.

Source: ChEMBL document CHEMBL3751842, “Novel triazolothiadiazines act as potent anticancer agents in liver cancer cells through Akt and ASK-1 proteins” (Bioorg Med Chem, 2016)
